Measurements as given in ChEMBL document CHEMBL1126099, “Synthesis and biological characterization of alpha-(4-fluorophenyl)-4-(5-fluoro-2-pyrimidinyl)-1-piperazinebutanol and analogues as potential atypical antipsychotic agents” (J Med Chem, 1992).
The source made the active and inactive calls. No cut-off for these calls is given here.

Tests used:
D(2) dopamine receptor [1] = biological target: T1, D(2) dopamine receptor (Rattus norvegicus, UniProt P61169); test: In vitro inhibitory against radioligand [3H]spiperone binding to rat striatal Dopamine receptor D2
Procedure, shortened: (§1)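 Competition binding against tritiated radioligand. Test drug was run at five concentrations in a single experiment, and IC50 (nM) was derived from displacement.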

Rattus norvegicus [2] = test: Effective in vivo peroral dose against induction of catalepsy in rats; format: functional
Rattus norvegicus [3] = organism: Rattus norvegicus; test: Effective peroral dose for inhibition of conditioned avoidance response in rats; format: functional; settings: po
[4] = biological target: Sigma non-opioid intracellular receptor 1 (Rattus norvegicus, UniProt Q9R0C9); test: Displacement of (+)-[3H]-3-PPP from rat cortical sigma site; procedure, shortened: as §1
Rattus norvegicus [5] = organism: Rattus norvegicus; test: Inhibition of apomorphine-induced stereotypy in rats via peroral route; format: functional
[6] = biological target: T2, Adrenergic receptor alpha-1 (Rattus norvegicus, UniProt P15823+P23944+P43140); test: Inhibitory concentration against radioligand [3H]-WB- 4101 binding to rat cortical Alpha-1 adrenergic receptor; format: protein assay; procedure, shortened: as §1
T2 sequence (P15823 whole entry): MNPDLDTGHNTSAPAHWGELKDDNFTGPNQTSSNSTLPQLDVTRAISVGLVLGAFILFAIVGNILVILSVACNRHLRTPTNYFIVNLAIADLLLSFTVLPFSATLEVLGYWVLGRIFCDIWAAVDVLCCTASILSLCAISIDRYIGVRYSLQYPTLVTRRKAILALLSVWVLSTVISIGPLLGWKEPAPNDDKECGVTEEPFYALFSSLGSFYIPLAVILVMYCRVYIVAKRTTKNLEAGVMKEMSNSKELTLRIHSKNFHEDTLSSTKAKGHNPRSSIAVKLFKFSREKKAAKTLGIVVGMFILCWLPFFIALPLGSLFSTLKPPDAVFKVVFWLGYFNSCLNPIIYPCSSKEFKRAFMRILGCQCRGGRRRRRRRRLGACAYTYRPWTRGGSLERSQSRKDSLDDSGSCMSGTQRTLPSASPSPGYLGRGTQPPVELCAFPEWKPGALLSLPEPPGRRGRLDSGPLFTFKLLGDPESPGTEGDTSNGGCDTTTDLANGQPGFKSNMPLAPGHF
T2 sequence (P23944 whole entry): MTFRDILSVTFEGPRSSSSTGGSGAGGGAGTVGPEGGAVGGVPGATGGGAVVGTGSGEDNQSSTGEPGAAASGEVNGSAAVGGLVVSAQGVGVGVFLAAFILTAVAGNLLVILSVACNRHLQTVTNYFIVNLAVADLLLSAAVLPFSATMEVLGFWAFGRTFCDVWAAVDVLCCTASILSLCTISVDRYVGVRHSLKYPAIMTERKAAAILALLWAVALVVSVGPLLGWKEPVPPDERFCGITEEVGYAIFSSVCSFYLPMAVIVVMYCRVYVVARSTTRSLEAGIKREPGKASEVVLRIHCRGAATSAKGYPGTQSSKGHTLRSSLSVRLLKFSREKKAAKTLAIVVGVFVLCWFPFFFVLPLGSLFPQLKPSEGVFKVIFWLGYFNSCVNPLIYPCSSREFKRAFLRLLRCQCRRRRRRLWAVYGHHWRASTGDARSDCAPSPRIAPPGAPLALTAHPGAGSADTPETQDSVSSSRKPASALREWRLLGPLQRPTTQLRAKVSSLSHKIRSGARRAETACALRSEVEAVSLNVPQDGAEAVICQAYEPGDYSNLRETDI
T2 sequence (P43140 whole entry): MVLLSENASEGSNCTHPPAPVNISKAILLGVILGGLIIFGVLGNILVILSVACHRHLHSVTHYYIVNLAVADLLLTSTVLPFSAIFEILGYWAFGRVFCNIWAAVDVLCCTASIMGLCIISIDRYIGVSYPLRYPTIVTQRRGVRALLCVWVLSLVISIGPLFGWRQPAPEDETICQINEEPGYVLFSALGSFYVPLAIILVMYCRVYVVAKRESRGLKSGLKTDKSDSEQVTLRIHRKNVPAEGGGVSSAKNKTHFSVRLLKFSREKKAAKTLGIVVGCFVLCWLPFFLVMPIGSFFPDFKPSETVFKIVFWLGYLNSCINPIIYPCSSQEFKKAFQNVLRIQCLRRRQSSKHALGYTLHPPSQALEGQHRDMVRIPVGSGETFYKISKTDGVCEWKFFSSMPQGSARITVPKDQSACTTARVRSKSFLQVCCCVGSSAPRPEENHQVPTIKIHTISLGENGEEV

D(2) dopamine receptor [7] = biological target: T1, D(2) dopamine receptor; test: Inhibitory concentration against radioligand [3H]spiperone binding to rat striatal Dopamine receptor D2
Procedure, shortened: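 [3H]Spiperone displacement at the D2 receptor. Each value comes from a single experiment in which displacement of the tritiated ligand was measured at five concentrations of test drug, and an IC50 in nM was derived from that.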

[8] = biological target: T2, Adrenergic receptor alpha-1; test: Inhibition of [3H]WB-4101 binding to rat cortical Alpha-1 adrenergic receptor in vitro; format: protein assay; procedure, shortened: as §1
Mus musculus [9] = organism: Mus musculus; test: Effective dose for inhibition of norepinephrine induced lethality in mouse; format: functional
Mus musculus [10] = organism: Mus musculus; test: Effective dose for inhibition of physostigmine induced lethality in mouse; format: functional
Rattus norvegicus [11] = test: Effective dose for reversal of trifluoperazine-induced catalepsy in rats; I=Inactive (ED50 mg/Kg); format: functional, organism-based
Rattus norvegicus [12] = organism: Rattus norvegicus; test: Effective dose for ethanol potentiation in rats; format: functional
Rattus norvegicus [13] = organism: Rattus norvegicus; test: Effective dose for inhibition of spontaneous motor activity in rats; format: functional
Rattus norvegicus [14] = organism: Rattus norvegicus; test: Effective dose for motor incoordination in rats was determined by rotarod method; format: functional
[15] = Rattus norvegicus, po, read-out: ED50

T1 sequence (P61169 whole entry): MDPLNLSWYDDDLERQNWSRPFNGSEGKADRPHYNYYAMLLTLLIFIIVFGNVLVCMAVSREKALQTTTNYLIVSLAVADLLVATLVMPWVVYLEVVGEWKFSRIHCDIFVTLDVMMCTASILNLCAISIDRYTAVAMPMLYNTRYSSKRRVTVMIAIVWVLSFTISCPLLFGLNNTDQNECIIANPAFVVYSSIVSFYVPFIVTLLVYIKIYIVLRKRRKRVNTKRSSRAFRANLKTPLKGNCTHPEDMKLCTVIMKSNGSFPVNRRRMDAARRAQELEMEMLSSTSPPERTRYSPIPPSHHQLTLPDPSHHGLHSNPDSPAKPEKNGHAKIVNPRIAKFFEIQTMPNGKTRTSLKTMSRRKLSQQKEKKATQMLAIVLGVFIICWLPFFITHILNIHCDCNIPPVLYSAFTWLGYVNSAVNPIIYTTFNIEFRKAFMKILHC
Sigma non-opioid intracellular receptor 1, sequence (Q9R0C9 whole entry): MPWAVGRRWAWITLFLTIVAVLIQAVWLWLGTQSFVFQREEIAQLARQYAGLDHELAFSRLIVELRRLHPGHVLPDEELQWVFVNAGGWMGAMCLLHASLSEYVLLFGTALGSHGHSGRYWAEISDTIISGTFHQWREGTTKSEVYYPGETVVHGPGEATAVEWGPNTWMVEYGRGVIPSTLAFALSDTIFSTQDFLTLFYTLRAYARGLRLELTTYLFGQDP

Structure (SMILES) | IC50 (D(2) dopamine receptor [1]) | IC50 [4] | IC50 [8] | ED50 (Rattus norvegicus [2]; [15]) | ED50 (Rattus norvegicus [3]) | ED50 (Rattus norvegicus [5]; [15]) | further results
O[C@H](CCCN1CCN(c2ncc(F)cn2)CC1)c1ccc(F)cc1 | – | – | – | 11.4 mg/kg | – | 44 mg/kg | IC50 [6]: 610 nM; IC50 (D(2) dopamine receptor [7]): > 1000 nM
OC(CCCN1CCN(c2ncc(Br)cn2)CC1)c1ccc(F)cc1 (stereo unspecified) | > 1000 nM | 26 nM | 1500 nM | 108 mg/kg | 50 mg/kg | > 65 mg/kg | –
Fc1ccc(/C=C(\CCN2CCN(c3ncccn3)CC2)c2ccc(F)cc2)cc1 | 1700 nM | > 1000 nM | 375 nM | – | > 100 mg/kg | – | –
O=C(CCCN1CCC(O)(c2ccc(Cl)cc2)CC1)c1ccc(F)cc1 [HALOPERIDOL] | – | – | – | 0.58 mg/kg | 2.8 mg/kg | 0.5 mg/kg | ED50 (Mus musculus [9]): 26 mg/kg; ED50 (Mus musculus [10]): > 80 mg/kg; Activity (Rattus norvegicus [11]): inactive; ED50 (Rattus norvegicus [12]): 0.28 mg/kg; ED50 (Rattus norvegicus [13]): 0.73 mg/kg; ED50 (Rattus norvegicus [14]): 5.2 mg/kg
CSc1nc(N2CCN(CCCC(=O)c3ccc(F)cc3)CC2)ncc1F | 396 nM | 120 nM | 95 nM | – | > 100 mg/kg | > 100 mg/kg | –
O=C(CCCN1CCN(c2ncc(Cl)cn2)CC1)c1ccc(F)cc1 | 817 nM | – | 51 nM | – | > 100 mg/kg | – | –
CSc1nc(N2CCN(CCCC(O)c3ccc(F)cc3)CC2)ncc1F (stereo unspecified) | > 1000 nM | 26 nM | 305 nM | – | > 100 mg/kg | > 100 mg/kg | –
O[C@@H](CCCN1CCN(c2ncc(F)cn2)CC1)c1ccc(F)cc1 [BMY-14802] | – | – | – | – | – | – | IC50 [6]: 570 nM; ED50 (Rattus norvegicus [2]): 38.1 mg/kg; ED50 (Rattus norvegicus [5]): 25.4 mg/kg

The next lines start with results.

IC50 (D(2) dopamine receptor [1]) | IC50 [4] | IC50 [8] | Structure (SMILES) | ED50 (Rattus norvegicus [2]; [15]) | ED50 (Rattus norvegicus [3]) | ED50 (Rattus norvegicus [5]; [15]) | further results
2120 nM | 110 nM | – | CC(O)(CCCN1CCN(c2ncc(F)cn2)CC1)c1ccc(F)cc1 (stereo unspecified) | > 100 mg/kg | > 25 mg/kg | > 50 mg/kg | –
415 nM | – | 230 nM | CCC(O)(CCCN1CCN(c2ncccn2)CC1)c1ccc(F)cc1 (stereo unspecified) | – | > 100 mg/kg | > 100 mg/kg | –
> 1000 nM | 160 nM | 814 nM | OC(CCN1CCN(c2ncc(F)cn2)CC1)c1ccc(F)cc1 (stereo unspecified) | – | > 100 mg/kg | > 100 mg/kg | –
1880 nM | 190 nM | 266 nM | N#CC(CCCN1CCN(c2ncc(F)cn2)CC1)c1ccc(F)cc1 (stereo unspecified) | > 100 mg/kg | 19.8 mg/kg | > 100 mg/kg | –
200 nM | > 1000 nM | 400 nM | OC(CCCN1CCN(c2ncccn2)CC1)(c1ccc(F)cc1)c1ccc(F)cc1 | – | 52.9 mg/kg | > 50 mg/kg | –
– | – | 1140 nM | OC(CCCN1CCN(c2ncc(F)cn2)CC1)(c1ccc(F)cc1)c1ccc(F)cc1 | – | > 100 mg/kg | – | –
– | 130 nM | 29 nM | O=C(CCCN1CCN(c2ncc(F)cn2)CC1)c1ccc(F)cc1 | 144 mg/kg | 36.3 mg/kg | 58.9 mg/kg | –
